Assay outcomes (PubChem BioAssay)
Many of the other results were omitted from the sample, so hits are more common in it than they were.
ABCB6 inh 2: blocks the human ABCB6 transporter. fluorescence ratio to DMSO, % at 10 µM. hit rate 0.19% among 360,000. K562-ABCB6 porphyrin accumulation, flow cytometry, 1 h; active compounds read low. Q9NP58. AID 602162;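 active means fluorescence ratio to DMSO below 75%, the collection mean minus 3 SD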;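 further: signal is porphyrin accumulated inside mitochondria; lower ratio means ABCB6 inhibition with less porphyrin fluorescence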
pCIP destab: compounds decreasing mouse p/CIP protein stability; Q05BA5; F442A p/CIP-EGFP cells, EGFP fluorescence, 16 h; decrease of EGFP signal, % at 10 µM; hit rate 0.01% among 290,000; AID 1984;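 active means EGFP signal decrease of at least 30% at 10 µM or well 3 SD below plate mean, unless failing retest; inactive means the rest, including hits failing retest or dose response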
KCC2 mod: modulates chloride dependent transport by human KCC2; KCC2 cells, thallium flux FluoZin-2 fluorescence; hit rate 2.2% among 190,000; Q9H2X9; B-score of Tl+ flux slope (higher = more flux/activation; lower = inhibition) at 10 µM;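 active means thallium flux slope and its plate-corrected score both differing from the plate sample mean at a set confidence after two filtering rounds, in either direction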;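 further: slope of fluorescence scaled to starting intensity during 10 to 20 s after thallium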
Target sequence (Q9H2X9 whole entry, looked up): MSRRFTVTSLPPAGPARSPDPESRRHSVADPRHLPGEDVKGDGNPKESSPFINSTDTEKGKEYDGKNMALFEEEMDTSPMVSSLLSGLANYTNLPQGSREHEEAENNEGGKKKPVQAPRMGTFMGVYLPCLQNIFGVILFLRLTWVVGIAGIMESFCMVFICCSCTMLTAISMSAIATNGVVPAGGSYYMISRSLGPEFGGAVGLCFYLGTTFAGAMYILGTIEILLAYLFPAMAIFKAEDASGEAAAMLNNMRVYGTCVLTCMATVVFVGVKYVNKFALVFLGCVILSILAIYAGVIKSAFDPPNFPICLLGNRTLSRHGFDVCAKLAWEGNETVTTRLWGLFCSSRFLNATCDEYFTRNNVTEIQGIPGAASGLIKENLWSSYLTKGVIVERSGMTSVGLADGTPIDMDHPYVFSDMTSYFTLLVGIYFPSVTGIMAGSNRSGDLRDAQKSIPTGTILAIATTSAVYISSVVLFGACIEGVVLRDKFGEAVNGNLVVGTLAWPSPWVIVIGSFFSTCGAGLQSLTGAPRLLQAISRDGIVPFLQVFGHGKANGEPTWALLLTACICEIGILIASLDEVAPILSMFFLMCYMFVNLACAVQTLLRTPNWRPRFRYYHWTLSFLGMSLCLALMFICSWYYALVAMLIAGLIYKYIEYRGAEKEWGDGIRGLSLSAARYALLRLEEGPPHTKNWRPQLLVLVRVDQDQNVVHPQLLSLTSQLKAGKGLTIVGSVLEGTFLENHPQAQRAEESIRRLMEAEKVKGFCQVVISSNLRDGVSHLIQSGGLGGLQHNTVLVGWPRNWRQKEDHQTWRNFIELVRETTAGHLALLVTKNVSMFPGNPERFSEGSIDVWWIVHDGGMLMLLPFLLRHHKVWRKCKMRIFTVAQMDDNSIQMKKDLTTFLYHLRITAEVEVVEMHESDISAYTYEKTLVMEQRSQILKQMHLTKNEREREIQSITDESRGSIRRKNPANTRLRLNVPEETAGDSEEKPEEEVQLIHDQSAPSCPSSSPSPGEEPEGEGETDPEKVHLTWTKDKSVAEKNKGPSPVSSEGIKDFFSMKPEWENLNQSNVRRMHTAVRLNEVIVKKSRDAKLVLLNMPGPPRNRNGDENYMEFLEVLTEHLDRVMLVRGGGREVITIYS
V-ATPase pHluor: yeast V-ATPase proton transport regulation by pHLuorin; S. cerevisiae, pHLuorin cytosolic pH fluorescence; response, % at 10 µM; hit rate 0.37% among 350,000; in the data active means response mostly above about 7.3%, no sharp cut-off; inactive means mostly below about 5.4%; further: actives read high
Dynein cargo inh: dynein cargo transport inhibition. 3617.4 mouse cells, GR-EGFP nuclear translocation imaging; test concentration mostly 20 µM; stimulated with dexamethasone, 1 µM; active compounds read low. z-score, hits read low. hit rate 0.47% among 220,000. AID 1381;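 active means plate z-score of nuclear minus cytoplasmic receptor signal below a set negative limit, without overly bright fluorescence or cell loss, cut at about -3.5 in these data, passing the limit was not always enough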;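 further: z-score of nuclear minus cytoplasmic ring GR-EGFP intensity difference per well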
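medium = tetracycline-free induction medium containing charcoal-stripped FBS | also added = 1.0 µM final dexamethasone stimulus | schedule = 48 h induction, 1 h compound, 30 min dex at 37 °C | technique = fixed, Hoechst-stained cells imaged at 10x for EGFP | measure = GR-EGFP nuclear translocation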
Dynein confirm: dynein cargo transport inhibition, confirmation | calls only at 20 µM | hit rate 69% among 1,000 | 3617.4 GR-EGFP nuclear translocation imaging, dexamethasone-induced | AID 463116 | shares compounds with Dynein cargo inh;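 active means inhibition of receptor movement into the nucleus at or above a set limit in both runs, with normal cell brightness and cell count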;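 further: dexamethasone at 1 µM final in well for 30 min; nuclear minus cytoplasmic GR-EGFP mean intensity difference in channel 2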
Of the large screens only hits and unclear results are named; the others gave an inactive call (follow-up assays come after a bar, where shown).

COc1ccc(CC(=O)Nc2c3c(nn2C(C)(C)C)CS(=O)C3)cc1 (stereo not drawn)	none (no result: KCC2 mod)
CCCCCCN(C(=O)CCl)c1ccccc1	Dynein cargo inh -4.7 | Dynein confirm active
COc1ccc(C(=O)C(CN2CCCC2)c2ccccc2)cc1 (stereo not drawn)	Dynein cargo inh -4.3 (no result: KCC2 mod) | Dynein confirm active
CCCOc1ccc(C(=O)CCN2CCN(C(=O)OCC)CC2)cc1	Dynein cargo inh -4.1 | Dynein confirm inactive
CCc1ccc(C(=O)CN2C(=O)NC3(CCOc4ccccc43)C2=O)s1 (stereo not drawn)	none (no result: pCIP destab, KCC2 mod, Dynein cargo inh)
Cc1ccc(Sc2cc(NCCCO)c([N+](=O)[O-])c3nonc23)cc1	none (no result: KCC2 mod)
COC(CN(C(=O)CCl)C(C(=O)NC1CCCC(C)C1C)c1ccc(C)cc1)OC (stereo not drawn)	Dynein cargo inh -4.3 | Dynein confirm active
O=[N+]([O-])/C=C/c1cn(Cc2ccc(F)cc2)c2ccccc12	Dynein cargo inh -3.9 | Dynein confirm active
O=C(/C=C/NNC(=O)c1ccc(Cl)cc1)c1ccccc1	Dynein cargo inh -6.2 | Dynein confirm active
CCCn1nnc(NC(=O)c2ccc3ccccc3c2)n1	none
COc1ccc(NC(=O)/C(Cl)=C(/Cl)S(=O)(=O)Cc2ccccc2)cn1	ABCB6 inh 2 60.0, Dynein cargo inh -5.56 (no result: KCC2 mod) | Dynein confirm active
O=[N+]([O-])c1ccc(N2CCN(c3ccc(Cl)nn3)CC2)cc1NC1CC1	none (no result: pCIP destab) | Dynein confirm inactive
N=c1oc2c3c4c(cc2cc1C(=O)Nc1ccccc1)CCCN4CCC3	Dynein cargo inh -4.6 | Dynein confirm active
Cc1cccc(N(Cc2cc(=O)[nH]c3ccccc23)C(=O)CCl)c1	none (no result: KCC2 mod, Dynein cargo inh)
O=C(Nc1nccs1)c1ncc(Cl)c(Cl)c1Cl	none (no result: KCC2 mod, Dynein cargo inh)
CCN1C(=O)C2(C(C(=O)c3cc4ccccc4o3)=C(O)C(=O)N2CCCN(C)C)c2ccccc21 (stereo not drawn)	none (no result: ABCB6 inh 2, KCC2 mod, V-ATPase pHluor)
CC(C)N=c1scc(-c2cccs2)n1/N=C/c1ccc(O)c(O)c1O	Dynein cargo inh -4.16 | Dynein confirm active
O=C(c1ccc(F)cc1)C(CN1CCOCC1)c1ccccc1 (stereo not drawn)	Dynein cargo inh -6.1 | Dynein confirm active
COc1ccc(C(=O)/C=C/C(=O)N(CC(=O)NC2CCCCC2)Cc2ccccc2)c(O)c1	Dynein cargo inh -4.6 | Dynein confirm active
O=Cc1s/c(=N\S(=O)(=O)c2ccccc2)n(CCCCl)c1Cl	Dynein cargo inh -5.74 | Dynein confirm active
Cc1[nH]c2ccccc2c1CN1CCc2ccccc2C1	Dynein cargo inh -3.8 | Dynein confirm inactive
CCOc1cccc(CNc2nnnn2C)c1	none (no result: KCC2 mod, Dynein cargo inh)
O=c1oc2c3c4c(cc2c(C(F)(F)F)c1CCN1CCOCC1)CCCN4CCC3	Dynein cargo inh -5.66 | Dynein confirm active
Clc1ccc(N=c2ssnc2Cl)nc1	Dynein cargo inh -3.5 | Dynein confirm inactive
CN(C)c1ccc(/C=C2\CCC/C(=C\c3ccccc3)C2=O)cc1	none | Dynein confirm inactive
Cc1ccc(C(=O)N2CCOCC2)cc1[N+](=O)[O-]	none
CC(C)(C)NC(=S)N/N=C\c1ccc(-c2ccc([N+](=O)[O-])cc2)o1	none | Dynein confirm inactive
Cc1ccc(C(=O)Oc2oc(-c3ccco3)nc2C=Nc2ccc(Cl)cc2)cc1	Dynein cargo inh -3.65 | Dynein confirm active
Cc1ccc(C(=O)N2CCN(c3ccc(NC(=S)NC(=O)c4cccs4)cc3)CC2)cc1	none
Cc1cc(C)c2c(=O)n(CC(=O)NCCCN3CCN(c4ccccc4F)CC3)sc2n1	Dynein cargo inh -7.91 (no result: ABCB6 inh 2, V-ATPase pHluor) | Dynein confirm active
CCn1c(SCC(=O)Nc2nccs2)nnc1-c1ccccn1	none (no result: KCC2 mod, Dynein cargo inh)
O=C(Nc1cccc(Cl)c1)NC1CCS(=O)(=O)C1 (stereo not drawn)	none (no result: KCC2 mod, Dynein cargo inh)
Cc1ccc(NN2C(=O)C=C(c3ccccc3)C2=O)cc1	Dynein cargo inh -4.5 (no result: V-ATPase pHluor) | Dynein confirm active
O=[N+]([O-])c1ccc(Sc2nnnn2-c2ccccc2)nc1	Dynein cargo inh -5.19 (no result: ABCB6 inh 2, V-ATPase pHluor) | Dynein confirm active
CCc1c(C)c(C#N)c2nc3ccccc3n2c1N(C)C	none
CN(C)CCCN(C(=O)CCOc1ccccc1)c1nc2ccc(F)cc2s1	Dynein cargo inh -3.5 | Dynein confirm inactive
CSc1nc(C)c2cc(C)oc2n1	none
